Measured values from different studies.
Cell line: HeLa
Effect on: cell growth or viability

Structure (SMILES) | technique | time | IC50 [µM]
COc1ccc(-c2n(CCC(C)C)c3ccccc3[n+]2Cc2cc(OCCC(C)C)c3ccccc3c2OCCC(C)C)cc1 | MTT | 24 h | 10.9
O=C(Cn1cc(COc2ncnc3[nH]cnc23)nn1)Nc1ccc([N+](=O)[O-])cc1 | MTT | – | 10.4
Fc1ccc(NC(=S)N/N=C/c2cccc3cc4ccccc4nc23)cc1 | MTT | 48 h | 18.4
CN1C(=O)C(=O)c2cc3c(c4c2c1cc1ccccc14)OCO3 | MTT | 75 h | 56.9
CC(C)CCOc1cc(C(=O)C[n+]2cn(Cc3ccccc3)c3ccccc32)c(OCCC(C)C)c2ccccc12 | MTT | 24 h | 14.8
O=[N+]([O-])c1ccc(NC(=S)N/N=C/c2cccc3cc4ccccc4nc23)cc1 | MTT | 48 h | 7.5
CC(C)CCOc1cc(C[n+]2c(C(C)C)n(CCC(C)C)c3ccccc32)c(OCCC(C)C)c2ccccc12 | MTT | 24 h | 6.8
Fc1ccccc1Nc1nc(-c2ccncc2)nc2c1CNCC2 | MTT | – | > 100
[Cl-].[Li+] | MTT | – | > 10000
CC(C)CCOc1cc(C[n+]2c(CO)n(CCC(C)C)c3ccccc32)c(OCCC(C)C)c2ccccc12 | MTT | 24 h | 11.8
CN(C)C1CCc2[nH]c3c(C(N)=O)ccc(-c4ccccc4Cl)c3c2C1 (stereo not drawn) | – | – | 0.19
COc1cccc2c1C(=O)c1c(O)c3c(c(O)c1C2=O)C[C@@](O)(C(=O)CO)C[C@@H]3O[C@H]1C[C@H](N)[C@H](O)[C@H](C)O1 | MTT | 48 h | 0.2
CN1CCc2c(c3ccccc3n2Cc2ccc(C(=O)NO)cc2)C1 | CCK-8 | 48 h | 17.6
CNC(=S)N/N=C/c1cccc2cc3ccccc3nc12 | MTT | 48 h | 21.8
Cc1sc2c(c1C)C(c1ccc(Cl)cc1)=N[C@@H](CC(=O)NCCCCNC(=O)COc1cccc3c1C(=O)N(C1CCC(=O)NC1=O)C3=O)c1nnc(C)n1-2 (stereo partly drawn) | CCK-8 | 72 h | > 10
CN(C)C(=S)[N-]N=C(c1ccccn1)c1ccccn1.[O]=[V+]=[O] | MTT | 48 h | 42.9
COc1cc(C(=O)C[n+]2cn(CCC(C)C)c3ccccc32)c(OC)c2ccccc12 | MTT | 24 h | 17
CN(C)c1cccc(Nc2nc(-c3ccncc3)nc3c2CNCC3)c1 | MTT | – | 32.4
COc1cccc(NC(=S)N/N=C/c2cccc3cc4ccccc4nc23)c1 | MTT | 48 h | 46.8
CCC(=CCc1c(O)cc2c(c1O)C(=O)C[C@H](c1ccccc1O)O2)CC | MTT | – | 37.4
COc1ccc(CNC(=O)Cn2cc(COc3ncnc4[nH]cnc34)nn2)cc1 | MTT | – | 29.6
COC(C)c1n(CCC(C)C)c2ccccc2[n+]1Cc1cc(OCCC(C)C)c2ccccc2c1OCCC(C)C (stereo not drawn) | MTT | 24 h | 5.7
O=C(Cn1cc(COc2ncnc3[nH]cnc23)nn1)Nc1ccc(O)cc1 | MTT | – | 17.6
CC(C)CCOc1cc(C[n+]2cn(CCC(C)C)c3cc(Br)c(Br)cc32)c(OCCC(C)C)c2ccccc12 | MTT | 24 h | 7.2
CCC(=CCc1c(O)cc2c(c1O)C(=O)CC(c1ccc(O)cc1)O2)CC (stereo in doubt) | MTT | 48 h | 19.1
CC(C)CCOc1cc(C(=O)C[n+]2cn(C)c3ccccc32)c(OCCC(C)C)c2ccccc12 | MTT | 24 h | 13.9
CSc1ccccc1-c1ccc(C(N)=O)c2[nH]c3c(c12)CC(N)CC3 (stereo not drawn) | – | – | 0.21
